Among the data in ChEMBL document CHEMBL4043193, “Cytotoxic effect of sanguiin H-6 on MCF-7 and MDA-MB-231 human breast carcinoma cells” (2017) are Activity, viability and Bax/Bcl-2 ratio values, retold here.

Calls of active or inactive are those of the source. The rule behind the calls is not given here.

Experiment [1] concerns MCF7. In words: Induction of apoptosis in human MCF7 ER-positive cells assessed as increase in PARP levels at 50 to 100 uM after 24 hrs by Western blot analysis. In kind it is functional, cell-based. Summed up: (§1)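 Western blot of whole cells after 24 h exposure (MCF-7 at 50 or 100; MDA-MB-231 at 25 or 50). Probed for cleavage of caspase-8, -9, -3 and PARP, and for Bax and Bcl-2 expression. The Bax:Bcl-2 ratio is derived from the same blots.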
Background: A western blot detects proteins with antibodies after separation by electrophoresis.

In experiment [2] the test system is MCF7. In words: Induction of apoptosis in human MCF7 ER-positive cells assessed as increase in cleaved caspase-8 levels at 50 to 100 uM after 24 hrs by Western blot analysis. In kind it is functional, cell-based. Summed up:
as §1

For experiment [3], the system named is MDA-MB-231. In words: Induction of apoptosis in human MDA-MB-231 ER-negative cells assessed as increase in cleaved caspase-3 levels at 25 to 50 uM after 24 hrs by Western blot analysis. In kind it is functional, cell-based. A digest of the protocol: as §1
The test system of experiment [4] is MCF7. In words: Cytotoxicity against human MCF7 ER-positive cells assessed as decrease in cell viability at 5 to 100 uM after 24 hrs by EZ-Cytox assay. In kind it is functional, cell-based.
Experiment [5] relates to MDA-MB-231. Description: Induction of apoptosis in human MDA-MB-231 ER-negative cells assessed as increase in cleaved caspase-9 levels at 25 to 50 uM after 24 hrs by Western blot analysis. In kind it is functional, cell-based. Summed up:
as §1

In experiment [6] the test system is MDA-MB-231. In words: Induction of apoptosis in human MDA-MB-231 ER-negative cells at 50 uM after 24 hrs by Annexin-V/propidium iodide staining-based cytometry relative to control. In kind it is functional. Summed up: (§2)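 Cells exposed 24 h (MCF-7 at 50 or 100; MDA-MB-231 at 25 or 50), then stained with Alexa Fluor 488 annexin V conjugate for externalized phosphatidylserine and examined by fluorescence imaging. The read-out is the percentage of annexin-V-positive cells in a total cell count.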

Experiment [7] has as its system MDA-MB-231. Description: Induction of apoptosis in human MDA-MB-231 ER-negative cells assessed as increase in PARP levels at 25 to 50 uM after 24 hrs by Western blot analysis. In kind it is functional, cell-based. A digest of the protocol:
as §1

In experiment [8] the test system is MCF7. In words: Induction of apoptosis in human MCF7 ER-positive cells assessed as increase in cleaved caspase-3 levels at 50 to 100 uM after 24 hrs by Western blot analysis. In kind it is functional, cell-based. A digest of the protocol:
as §1

Experiment [9] deals with MCF7. In words: Induction of apoptosis in human MCF7 ER-positive cells at 100 uM after 24 hrs by Annexin-V/propidium iodide staining-based cytometry relative to control. In kind it is functional. Summed up:
as §2

In experiment [10] the test system is MCF7. In words: Cytotoxicity against human MCF7 ER-positive cells assessed as cell viability at 100 uM after 24 hrs by EZ-Cytox assay relative to control. In kind it is functional. The conditions noted are these: MCF7, 24 h, read-out: Activity.
Experiment [11] concerns MDA-MB-231. In words: Induction of apoptosis in human MDA-MB-231 ER-negative cells assessed as decrease in Bcl-2 expression levels at 25 to 50 uM after 24 hrs by Western blot analysis. In kind it is functional, cell-based. Summed up:
as §1

The test system of experiment [12] is MDA-MB-231. In words: Cytotoxicity against human MDA-MB-231 ER-negative cells assessed as decrease in cell viability at 5 to 100 uM after 24 hrs by EZ-Cytox assay. In kind it is functional, cell-based.
Experiment [13] deals with MCF7. Description: Cytotoxicity against human MCF7 ER-positive cells assessed as decrease in cell viability after 24 hrs by EZ-Cytox assay. In kind it is functional, cell-based.
The subject of experiment [14] is MCF7. Description: Induction of apoptosis in human MCF7 ER-positive cells assessed as increase in Bax expression levels at 50 to 100 uM after 24 hrs by Western blot analysis. In kind it is functional, cell-based. A digest of the protocol: as §1
Experiment [15] relates to MDA-MB-231. In words: Induction of apoptosis in human MDA-MB-231 ER-negative cells assessed as increase in cleaved caspase-8 levels at 25 to 50 uM after 24 hrs by Western blot analysis. In kind it is functional, cell-based. Summed up:
as §1

In experiment [16] the test system is MDA-MB-231. Description: Induction of apoptosis in human MDA-MB-231 ER-negative cells assessed as increase in Bax to Bcl-2 ratio at 25 to 50 uM after 24 hrs by Western blot analysis.
The subject of experiment [17] is MDA-MB-231. In words: Cytotoxicity against human MDA-MB-231 ER-negative cells assessed as decrease in cell viability after 24 hrs by EZ-Cytox assay. In kind it is functional, cell-based.
Experiment [18] relates to MDA-MB-231. Description: Cytotoxicity against human MDA-MB-231 ER-negative cells assessed as cell viability at 100 uM after 24 hrs by EZ-Cytox assay relative to control. In kind it is functional. The conditions noted are these: MDA-MB-231, 24 h, read-out: Activity.
The subject of experiment [19] is MCF7. Description: Induction of apoptosis in human MCF7 ER-positive cells assessed as increase in Bax to Bcl-2 ratio at 50 to 100 uM after 24 hrs by Western blot analysis.

As to `O=C(O[C@@H]1O[C@@H]2COC(=O)c3cc(O)c(O)c(O)c3-c3c(cc(O)c(O)c3O)C(=O)O[C@H]2[C@@H]2OC(=O)c3cc(O)c(O)c(O)c3-c3c(cc(O)c(O)c3O)C(=O)O[C@@H]12)c1cc(O)c(O)c(Oc2c(O)c(O)c(O)c3c2C(=O)O[C@H]2[C@@H]4OC(=O)c5cc(O)c(O)c(O)c5-c5c(cc(O)c(O)c5O)C(=O)O[C@H]4[C@@H](OC(=O)c4cc(O)c(O)c(O)c4)O[C@@H]2COC(=O)c2cc(O)c(O)c(O)c2-3)c1`, the result in experiment [1], in experiment [2], in experiment [3], in experiment [4], in experiment [5] and in [7] was Active. In addition, the outcome in experiment [8], in experiment [11], in experiment [12], in experiment [14] and in experiment [15] was Active. Further, the Activity in experiment [6] was 40.7%; in experiment [9], 33.7%; in experiment [13], “Dose-dependent effect”; in [17], “Dose-dependent effect”. Moreover, the viability at 100 µM in experiment [10] came out at 69%; in experiment [18], 63%. Moreover, the Bax/Bcl-2 ratio entry in [16] and in experiment [19] was “Active” in each case.
